From the EternaBench riboswitch data

Test system: MS2 coat protein
Assay: apparent Kd, MS2 coat protein; higher = weaker binding; RNA-MaP array; FMN 200 µM where present
Procedure, shortened: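 Apparent Kd: the median of filtered binding-curve fits from single clusters. Designs were transcribed on Illumina sequencing-chip clusters by stalled E. coli RNA polymerase and titrated with SNAP-549-labelled MS2 coat protein from 0.7 or 1.5 nM, doubling to 3 µM, in 100 mM Tris-HCl pH 7.5, 80 mM KCl, 4 mM MgCl2, BSA, DTT, yeast tRNA and Tween-20. Each series ran without and then with constant ligand, and green signal was normalised to red-channel RNA signal and control-cluster median Fmax.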

[1] = designed as: OFF switch for flavin mononucleotide, no ligand
[2] = ligand present: flavin mononucleotide, designed as: OFF switch for flavin mononucleotide
[3] = designed as: ON switch for flavin mononucleotide, no ligand
[4] = ligand present: flavin mononucleotide, designed as: ON switch for flavin mononucleotide

Sequence | apparent Kd [1] [nM] | apparent Kd [2] [nM] | apparent Kd [3] [nM] | apparent Kd [4] [nM]
UGUCUGAGCAGAGGAUAUUACAUGAGGAUCACCCAUGUAUGAACCAAUAGCUGGAAACAGCAAUGUAAGAAGGCUGCUCCGACA | 12.6 | 199 |  | 
CCUCCCUGAGGAUAUCCACCCUCAUACAUGAGGAUCACCCAUGUUCAUCCCUGGGUACCCGGAGAAGGCAGAUUUC | 154 | 165 |  | 
UCGCCAGGUACAGGAUAUGUGGAUCAGUCAAGUAAUUUGCUGAACAUGAGGAUCACCCAUGUAUCACAGAAGGGUGCCUCAAAA |  |  | 173 | 8.41
CCGGAAAUGCAGGAUAUCGUAUCGGAUACGAUACGAGAAGGGUAUACAUGAGGAUCACCCAUGUGUCCUGCCGG | 42.5 | 40.6 |  | 
GCUCGGCGUCAGAAGGCAGACGCGAAGCGCGUUUGAGGAUAUGACAUGAGGAUCACCCAUGUAGGUGUGCGAAAUUGUAAUCAC | 301 | 309 |  | 
GCCGAUUAAGUGAGGAUAUACCUAUGGAUACAUAGGUAGAAGGUACAUGAGGAUCACCCAUGUUCCUCAACGGC | 10.4 | 12.7 |  | 
GUACAGAGGGAGAAGGGCUAGGAGGUCCAGCUUAUGUGUGUUGCAACAUGAGGAUCACCCAUGUAGCAGGAUAUCCCUCGUACA | 40.2 | 257 |  | 
GUUAUUAACAAGAAGGCAUACAUGAGGAUCACCCAUGUUCUACAUGGAUAAUGAGGAUAUUGCUAAUACAUGAGGAUCACCCAU | 48.8 | 53.8 |  | 
GCGAUUGCGUAGAAGGUACAAUAUAUUUCAUUGUAAGGAUAUACUUACAUGAGGAUCACCCAUGUUAAAGGAUUUAGCAAUCGC |  |  | 12.4 | 10.3
GCAUUUUAUGCAGGAUAUUGACUUUGGAUUAAACAAGAAGGGCAUAACAUGAGGAUCACCCAUGUUAUAUAGGUAUAUAUGUUC | 7.45 | 9.62 |  | 
AAUUUACAGACAGGAUAUACAUGAGGAUCACCCAUGUAAUCAUAUGAUAUUUUUUUUGUAUGAGUGUAGAAGGGUCAAAUAAAA | 13.5 | 10.6 |  | 
GGGUACAUCGGAGGAUAUCAUGUAAAUACAUGAGGAUCACCCAUGUCGAUGGAGACAUCGGAGAUUGAGAAGGCCGAUGCACCG |  |  | 203 | 8.97
CGAUUGACGUAGAAGGGACUUAAGGGACAAAGCAUGCGAACGGACGGACAUGAGGAUCACCCAUGUCAGGAUAUACGUUCAUUU | 5.27 | 6 |  | 
AGUCAUACAGGAUAUACAUGAGGAUCACCCAUGUAAAUCCUACAUGGGUGAUCCUCAUGUAGAAGGGUAUGACA | 11.7 | 10.4 |  | 
GGUAGAAACAUUAACAUGAGGAUCACCCAUGUCAAAAGAAAUGAGGAUAUCGUAUUCAAUGUAUAUGAGAAGGCAUGGUCUGCC |  |  | 15.7 | 10.7
UGGUACAUGGGAGGAUAUCAUGUACUUACAUGAGGAUCACCCAUGUCGAUGGAGACAUCGGAGAUUGAGAAGGCCCAUGUACCU |  |  | 1220 | 42.2
GCCAUCGCAUGAGGAUAUGCUCCCGUUUCGGGAGCAGAAGGCAUGCCAUAAGACAUGAGGAUCACCCAUGUAGUUAAGAUGGCA |  |  | 5.71 | 5.75
AGGAGGUUAGGAUAUGCUGCUCGUCACUUGCGUGAUGAGUAGCAGAAGGGACAUGAGGAUCACCCAUGUAAAGA | 43.1 | 27.7 |  | 
UGCUGGCGAGGAUAUGCUCGGGUUGCUUGUCGCGCGGUUGCACAUGAGGAUCACCCAUGUAGAAGGUGUCUGUG | 311 | 438 |  | 
AGGACGGGUAAGAAGGCGUUCUCACAUGAGGAUCACCCAUGUCGAAGGAUGAGGAUAUUGGCCGAGGGUGGCGUUUUGUGACGA |  |  | 30.9 | 9.35
GCGAAGAACGAGAAGGCCACUACAUGAGGAUCACCCAUGUCGUGGAGUAUUGGAGGAUAUCGUUCGGCGUCUCAUGAGGACAUA | 4.95 | 5.22 |  | 
AUUGUUAAGUUAGGAUAUAGUAAAAUGAUUUAGUUAGAAGGAGCUCACAUGAGGAUCACCCAUGUAAGAGGAUCACCCAUGUAU | 24.9 | 18.3 |  | 
ACAAAGUGAGGAUAUGCUAUCGUACAUUAUUGUUAUCGUUUGCAGAAGGCACAUGAGGAUCACCCAUGUAAGAA | 29.4 | 30.5 |  | 
UUCGUGUAAGGAUAUACGACUCAUCCCAAUGGGACGAGCACGUAGAAGGUACAUGAGGAUCACCCAUGUGCUCC | 27.1 | 155 |  | 
AGAAACUACGAGAAGGACAAAACCGGUGCCGCAAACAUGAGGAUCACCCAUGUAGGAUAUCGUAGUUUCAGGAUCGUGAGAUCA | 9.2 | 31.2 |  | 
UCGACCGGCGCCGGUCGAACAUGAGGAUCACCCAUGUACUCCAGAAGGCCGCCCAAGAACGGAGUGGAGGAUAUGGAGGUUCUC |  |  | 77.1 | 22.3
AUUGAUGUUGAGGAUAUGCUUAUAUUUAUACUUGCAGAAGGCGAUACAUGAGGAUCACCCAUGUUCAUGGAAGU | 31.3 | 33.8 |  | 
AGGUGACAUGAGGAUCACCCAUGUCAGGAUAUAUACACUGCCGGCGUGACGCCGGCAGAUAGAAGGGACAAAAU | 15.9 | 18.4 |  | 

Sequence | apparent Kd [1] [nM] | apparent Kd [2] [nM] | apparent Kd [3] [nM] | apparent Kd [4] [nM]
CCCGCGAUGUCAGGAUAUAGUCGGAGGUGCAGACUAGAAGGGACAUGAGGAUCACCCAUGUGCGUAAACAUUUGAAACCCAGGU | 16.5 | 33.1 |  | 
CGAAGUCCGUAGAAGGGUGACAUGAGGAUCACCCAUGUGCGAGCCGAGGGAGUCAGCGGCUCGCCACAGGAUAUACGGAGCACG |  |  | 33.5 | 21.7
UUAAAUCAUGUAGGAUAUGCAUGGCGAAGCUACGCAGAAGGACAUGAGGAUCACCCAUGUUAUAGCUACCGAGUAAGGUGGCAA | 92.6 | 227 |  | 
UGUGUGUGGCAGGAUAUGCCGGUCGUUGGUCGGGUAGAAGGGUCUACAUGAGGAUCACCCAUGUGGCCGGUUGG | 46.8 | 44 |  | 
AAAAAAUAAGGAUAUACAUUUCGGGAAAUUUUUACAAAAAAACAUGAGGAUCACCCAUGUAGAAGGUAUAAAAA | 23.2 | 20.1 |  | 
UAAAUCAAGUCAGGAUAUCGUGCGGUUGGUCGUUACAUGAGGAUCACCCAUGUCUUCCGUUAGCUCGAGAAGGGACGUGAGCCC |  |  | 40 | 11.5
AUGAGUAAAGCAGGAUAUCUAUUGUCUCAGUAACAUGAGGAUCACCCAUGUAGAGAAGGGCUUAGUCAUUCACUUCGGAGUUGU | 14.8 | 38 |  | 
GCCAGUUAUGUAGGAUAUGCGAGGCGAGCCUGAGCAGAAGGACAUGAGGAUCACCCAUGUAUUGCGGUUUAUGUUCAGAUCGCU | 15.9 | 18.2 |  | 
GAAUAAUUGAUCCUUUUUUAUUACAUGAGGAUCACCCAUGUGCAGGAUAUCGAGAGUUUUAGAUUCGAGAAGGGCAAGAACUGU | 905 | 629 |  | 
AGGUGGUGUGGAAAGGAUAUACGGUUGAGGACAUGAGGAUCACCCAUGUGGUAGAGGACGUGAGUGUAGAAGGUUCGGGAUUGGU |  |  | 74.9 | 52.1
UUAAUUAUACAAGGAUAUCUAUUGUAGUUUCGACUGACAUGAGGAUCACCCAUGUAAAUAUGUUAAGAGAAGGUGUAUUUUAAA |  |  | 56.8 | 40.4
GGGCUGUCAGGAUAUGGGCCCGGGUUUGAAAGGGCCCGGGCCCAGAAGGGACAUGAGGAUCACCCAUGUGGCCC | 36.3 | 36.4 |  | 
GACAUGGUCCAGAAGGGCUAUCUAUUUAAGUACGAUUUAGAACAGCAUAGCAGGAUAUGGCUAACAUGAGGAUCACCCAUGUUC |  |  | 20.5 | 9.26
GCGUACAUAUCAGGAUAUCAUUGUAUUGUUUUACUCAGUGUAUACAUGAGGAUCACCCAUGUUCUUGAGAAGGGAUUACUACGC | 15.1 | 14.1 |  | 
CGCUCAAUAGAGAAGGAAAGAAUCAGAAGGCGUUACAUGAGGAUCACCCAUGUUUUGUAUAGUAACGAGGAUAUGAUAUGAGCG | 18.9 | 15.3 |  | 
GCGUUGUACGAGAAGGCCAAUACAUGAGGAUCACCCAUGUUAAGUUGUUUUGGAGGAUAUCGAUCAUCUACAAUAAUGCAACGC | 6.74 | 6.03 |  | 
AGAGUGUGAGGAUAUAUGGUAAAAGUGAAGAGAGAGGAGGAGUAGAAGGUACAUGAGGAUCACCCAUGUUUGGA | 42.8 | 36.7 |  | 
GUGAUCCCGGUUAGGAUAUUAGUGAUGUACACCUCUGAGAAGGGACAUGAGGAUCACCCAUGUCGCCUUGAAAC | 17.7 | 22.6 |  | 
UUUGAUUAUGUGAGGAUAUACUGUUUGUAUUGAUUGUAGAAGGUACAUGAGGAUCACCCAUGUUUUGUAUUUAU | 18.6 | 19.4 |  | 
AGAAACUACGAGAAGGACAUGUGGUCCUUCAAUUACAUGAGGAUCACCCAUGUAGGAUAUCGUAGUUUCAGGAUCGUGAGAUCA | 12.7 | 3.81 |  | 
GCCAUCGCAUGAGGAUAUGGCACCGUUUCGGUGCCAGAAGGCAUGUCUCUUGACAUGAGGAUCACCCAUGUAGUUAAGAUGGCA |  |  | 779 | 52
GUCAGCUCGUGAGGAUAUACAACACUGCUUCGGCAGUGUAUUAAGAUCACAUGAGGAUCACCCAUGUAGAAGGCACGGGCUGAU | 14 | 323 |  | 
GUGUACGGAGGAUAUAUGUGGGCAGGCUGACCUGCAGCUUCACAUGAGGAUCACCCAUGUAGAAGGCUGUACAC | 22.7 | 114 |  | 
GGACGUCACAUUUACAUGAGGAUCACCCAUGUCUCUUGACAUGAGGAUAUGUAUACUAAUUGUAUACAGAAGGCAUGGACGUCC |  |  | 1010 | 168
UUUAUAAAUUAGAAGGCGAGAUAAAAUACAAUAGACAUGAGGAUCACCCAUGUGUACCCAUGUUUUGAGGAUAUAGUCAUAUAU |  |  | 804 | 536
GGGAGACAUGAGGAUCACCCAUGUGAAAACGUGUGAGGAUAUGAAUGGAAACCAUACUGUUCAGAAGGCACUUGUC |  |  | 89.7 | 36.6
UUUAUGGGACAGAAGGGCAUUUACAUGAGGAUCACCCAUGUUCAUCAUUGCAGGAUAUGUAUUACAUGAGGAUCACCUAUGUUC |  |  | 170 | 82.5
